Experimental data published in ChEMBL document CHEMBL5338774, “Quinazoline-2-Carboxamides as Selective PET Radiotracers for Matrix Metalloproteinase-13 Imaging in Atherosclerosis” (J Med Chem, 2023).

Assays:
[1] = Tmax in western atherogenic diet fed ApoE-/- mouse blood at […], iv administered as bolus injection measured for 60 mins by PET analysis; format: ADME, organism-based; details: in vivo, 1 h
In short: (§1)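 A 10 min transmission scan preceded tail-vein IV bolus of radiotracer (~7.5 MBq, over 30 s) in diet-fed ApoE-/- mice. Dynamic whole-body PET ran for 60 min (4×15 s, 4×1 min, 11×5 min frames), corrected for attenuation and scatter, 3D-OSEM/MAP reconstruction. Volumetric organ ROIs gave %ID·cc⁻¹ time-activity curves; n = 2 per group.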

[2] = Stability of compound in 10% EtOH/saline assessed as compound degradation measured upto 75 mins by analytical radio-HPLC analysis; format: physicochemical; details: buffer, 1.25 h
In short: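 Radiotracer formulated in 10% EtOH/0.9% saline was held at room temperature up to 75 min. Samples were analysed by analytical radio-HPLC (C18, 0.1 M ammonium formate/ACN gradient, 1 mL·min⁻¹).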

[3] = Octanol/PBS distribution coefficient, logD of compound at pH 7.4 incubated for 10 mins under shaking condition by gamma counter analysis; format: physicochemical
In short: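 Radiotracer partitioning between 1-octanol and 1× PBS at pH 7.4. Mean ± standard error of two independent experiments, each in quadruplicate.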

[4] = Drug distribution in western atherogenic diet fed ApoE-/- mouse myocardium assessed as myocardial retention at […], iv administered as bolus injection measured for 60 mins by PET analysis; format: ADME, organism-based; details: in vivo, 1 h; in short: as §1
[5] = Drug distribution in western atherogenic diet fed ApoE-/- mouse liver at […], iv administered as bolus injection measured for 60 mins by PET analysis; format: ADME, organism-based; details: in vivo, 1 h; in short: as §1
[6] = Drug distribution in western atherogenic diet fed ApoE-/- mouse intestine at […], iv administered as bolus injection measured for 60 mins by PET analysis; format: ADME, organism-based; details: in vivo, 1 h; in short: as §1
[7] = Drug distribution in western atherogenic diet fed ApoE-/- mouse kidney at […], iv administered as bolus injection measured for 60 mins by PET analysis; format: ADME, organism-based; details: in vivo, 1 h; in short: as §1
[8] = Drug distribution in western atherogenic diet fed ApoE-/- mouse urinary bladder at […], iv administered as bolus injection measured for 60 mins by PET analysis; format: ADME, organism-based; details: in vivo, 1 h; in short: as §1
[9] = Drug distribution in western atherogenic diet fed ApoE-/- mouse blood assessed as compound remaining at […], iv administered as bolus injection measured for 30 mins by gamma counter analysis; format: ADME, organism-based; details: in vivo, 0.5 h
In short: (§2)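 Diet-fed male ApoE-/- mice (39 ± 5 g, n = 4-6) under 2% isoflurane received radiotracer (~7.5 MBq, 100-200 µL) IV by tail-vein bolus over 30 s. After 30 min, blood was taken by cardiac puncture, then PBS/formalin perfusion and organ dissection. Uptake is decay-corrected %ID normalized to tissue mass (%ID/g).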

[10] = Drug distribution in western atherogenic diet fed ApoE-/- mouse myocardium assessed as compound remaining at […], iv administered as bolus injection measured for 30 mins by gamma counter analysis; format: ADME, organism-based; details: in vivo, 0.5 h; in short: as §2
[11] = Drug distribution in western atherogenic diet fed ApoE-/- mouse liver at […], iv administered as bolus injection measured for 30 mins by gamma counter analysis; format: ADME, organism-based; details: in vivo, 0.5 h; in short: as §2
[12] = Drug distribution in western atherogenic diet fed ApoE-/- mouse kidney at […], iv administered as bolus injection measured for 30 mins by gamma counter analysis; format: ADME, organism-based; details: in vivo, 0.5 h; in short: as §2
[13] = Drug distribution in western atherogenic diet fed ApoE-/- mouse intestine at […], iv administered as bolus injection measured for 30 mins by gamma counter analysis; format: ADME, organism-based; details: in vivo, 0.5 h; in short: as §2
[14] = Drug distribution in western atherogenic diet fed ApoE-/- mouse bone at […], iv administered as bolus injection measured for 30 mins by gamma counter analysis; format: ADME, organism-based, Bone element; details: in vivo, 0.5 h; in short: as §2
[15] = Drug distribution in western atherogenic diet fed ApoE-/- mouse brain at […], iv administered as bolus injection measured for 30 mins by gamma counter analysis; format: ADME, organism-based; details: in vivo, 0.5 h; in short: as §2
[16] = Drug distribution in western atherogenic diet fed ApoE-/- mouse fat tissue at […], iv administered as bolus injection measured for 30 mins by gamma counter analysis; format: ADME, organism-based, Adipose tissue; details: in vivo, 0.5 h; in short: as §2
[17] = Drug distribution in western atherogenic diet fed ApoE-/- mouse lung at […], iv administered as bolus injection measured for 30 mins by gamma counter analysis; format: ADME, organism-based; details: in vivo, 0.5 h; in short: as §2
[18] = Drug distribution in western atherogenic diet fed ApoE-/- mouse muscle tissue at […], iv administered as bolus injection measured for 30 mins by gamma counter analysis; format: ADME, organism-based; details: in vivo, 0.5 h; in short: as §2
[19] = Drug distribution in western atherogenic diet fed ApoE-/- mouse spleen at […], iv administered as bolus injection measured for 30 mins by gamma counter analysis; format: ADME, organism-based; details: in vivo, 0.5 h; in short: as §2
[20] = Drug distribution in western atherogenic diet fed ApoE-/- mouse stomach at […], iv administered as bolus injection measured for 30 mins by gamma counter analysis; format: ADME, organism-based; details: in vivo, 0.5 h; in short: as §2
[21] = Drug distribution in western atherogenic diet fed ApoE-/- mouse pancreas at […], iv administered as bolus injection measured for 30 mins by gamma counter analysis; format: ADME, organism-based; details: in vivo, 0.5 h; in short: as §2
[22] = Stability in western atherogenic diet fed ApoE-/- mouse plasma assessed as intact compound level at ~75 MBq, iv administered as bolus injection and measured after 30 mins by gamma counter analysis; format: ADME, organism-based; details: read-out: Stability
In short: (§3)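 Blood was drawn by cardiac puncture into K₂EDTA tubes 30 min after IV radiotracer in diet-fed ApoE-/- mice. Optional IV pretreatment 15 min before: unlabelled analogue 2.5 mg/kg or WAY170523 7.5 mg/kg. Pooled protein-free plasma was spiked with standard and run on radio-HPLC (C18, ammonium formate/ACN). Fractions were collected each minute and gamma-counted to give the parent fraction.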

[23] = Drug distribution in western atherogenic diet fed ApoE-/- mouse aortic plaques at […], iv administered as bolus injection measured for 30 mins by Oil Red O staining based autoradiography; format: ADME, organism-based, Aorta; details: in vivo, 0.5 h
In short: (§4)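 Male ApoE-/- mice were fed a western atherogenic diet from 8 weeks of age for 13-16 weeks. Radiotracer (~7.5 MBq) was given IV by tail-vein bolus over 30 s. Blocking: unlabelled tracer analogue (2.5 mg/kg; DMA/propylene glycol/PEG400/water) or WAY170523 (7.5 mg/kg; DMSO/PEG400/water), both IV 15 min before. At 30 min, perfused aortae were exposed to a phosphor screen for 10 half-lives (%ID·mm⁻²), with ORO staining.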

[24] = Drug excretion in western atherogenic diet fed ApoE-/- mouse urine at […], iv administered as bolus injection measured for 60 mins by PET analysis; format: ADME, organism-based; details: in vivo, 1 h; in short: as §1
[25] = Drug distribution in western atherogenic diet fed ApoE-/- mouse blood assessed as compound remaining at 14 to 16 MBq, iv administered as bolus injection measured for 150 mins by gamma counter analysis; format: ADME, organism-based; details: in vivo, 2.5 h, dose 14-16 MBq
[26] = Stability in western atherogenic diet fed ApoE-/- mouse plasma assessed as intact compound level at ~75 MBq, iv administered as bolus injection pretreated with 6-fluoro-N-(4-fluoro-3-methylphenyl)methyl)-5-(2-fluoroethoxy)-4-oxo-3,4-dihydroquinazoline-2-carboxamide followed by tracer addition and measured after 30 mins by gamma counter analysis; format: ADME, organism-based; details: read-out: Stability; in short: as §3
[27] = Stability in western atherogenic diet fed ApoE-/- mouse plasma assessed as intact compound level at ~75 MBq, iv administered as bolus injection pretreated with N-(2-(4-(N-benzyl-N-(2-(hydroxycarbamoyl)-4,6-dimethylphenyl)sulfamoyl)phenoxy)ethyl)benzofuran-2-carboxamide followed by tracer addition and measured after 30 mins by gamma counter analysis; format: ADME, organism-based; details: read-out: Stability; in short: as §3
[28] = Drug distribution in western atherogenic diet fed ApoE-/- mouse aortic plaques at […], iv administered as bolus injection pretreated with 6-fluoro-N-(4-fluoro-3-methylphenyl)methyl)-5-(2-fluoroethoxy)-4-oxo-3,4-dihydroquinazoline-2-carboxamide for 15 mins followed by tracer addition and measured after 30 mins by Oil Red O staining based autoradiography; format: ADME, organism-based, Aorta; details: in vivo, 0.5 h; in short: as §4
[29] = Drug distribution in western atherogenic diet fed ApoE-/- mouse aortic plaques at […], iv administered as bolus injection pretreated with N-(2-(4-(N-benzyl-N-(2-(hydroxycarbamoyl)-4,6-dimethylphenyl)sulfamoyl)phenoxy)ethyl)benzofuran-2-carboxamide for 15 mins followed by tracer addition and measured after 30 mins by Oil Red O staining based autoradiography; format: ADME, organism-based, Aorta; details: in vivo, 0.5 h; in short: as §4
[30] = Drug distribution in western atherogenic diet fed ApoE-/- mouse aortic plaques assessed as reduction in radioactivity at […], iv administered as bolus injection pretreated with 6-fluoro-N-(4-fluoro-3-methylphenyl)methyl)-5-(2-fluoroethoxy)-4-oxo-3,4-dihydroquinazoline-2-carboxamide for 15 mins followed by tracer addition and measured after 30 mins by Oil Red O staining based autoradiography relative to control; format: ADME, organism-based, Aorta; set-up: scale not given: the % may be the effect or the level left; details: in vivo, 0.5 h; in short: as §4
[31] = Drug distribution in western atherogenic diet fed ApoE-/- mouse aortic plaques assessed as reduction in radioactivity at […], iv administered as bolus injection pretreated with N-(2-(4-(N-benzyl-N-(2-(hydroxycarbamoyl)-4,6-dimethylphenyl)sulfamoyl)phenoxy)ethyl)benzofuran-2-carboxamide for 15 mins followed by tracer addition and measured after 30 mins by Oil Red O staining based autoradiography relative to control; format: ADME, organism-based, Aorta; set-up: scale not given: the % may be the effect or the level left; details: in vivo, 0.5 h; in short: as §4

Compound | Tmax [1] | Stability [2] | logD at 10 min [3] | Drug uptake [4] | Drug uptake [5] | Drug uptake [7] | Drug uptake [9] | Drug uptake [10] | Drug uptake [11] | Drug uptake [14] | Drug uptake [15] | Drug uptake [16] | Drug uptake [17] | Drug uptake [18] | Drug uptake [19] | Drug uptake [20] | Drug uptake [21] | remaining at 0.5 h [22] | Drug uptake [23] | also measured
[11CH3]Oc1cccc(CNC(=O)c2nc3ccc(F)c(OCCc4ccc(C(=O)O)cc4)c3c(=O)[nH]2)c1 | 37.5 s | Stable | 1.16 | < 0.5 %ID/cc | 25.29 %ID/cc | 21.01 %ID/cc | 0.49 % ID/g | ~ 1 % ID/g | 7.29 % ID/g | ~ 2 % ID/g | ~ 2 % ID/g | ~ 2 % ID/g | ~ 2 % ID/g | ~ 2 % ID/g | 2.11 % ID/g | ~ 2 % ID/g | ~ 2 % ID/g | 86% | 52.97 %ID.m^-2 | Drug uptake [6]: Active; Drug uptake [8]: Not Active; Drug uptake [12]: 30.95 % ID/g; Drug uptake [13]: 53.05 % ID/g
Cc1cc(CNC(=O)c2nc3ccc(F)c(OCC[18F])c3c(=O)[nH]2)ccc1F | 37.5 s | Stable | 3.09 | < 0.5 %ID/cc | 6.43 %ID/cc | 4.42 %ID/cc | 3.28 % ID/g | ~ 1 % ID/g | 3.32 % ID/g | ~ 2 % ID/g | ~ 2 % ID/g | ~ 2 % ID/g | ~ 2 % ID/g | ~ 2 % ID/g | ~ 2 % ID/g | ~ 2 % ID/g | 2.14 % ID/g | 78% | 270 %ID.m^-2 | Drug excretion [24]: Active; Drug uptake [25]: Active; remaining at 0.5 h [26]: 78%; remaining at 0.5 h [27]: 87%; Drug uptake [28]: 208.2 %ID.m^-2; Drug uptake [29]: 173.4 %ID.m^-2; Activity [30]: 23%; Activity [31]: 36%
